Assay results taken from ChEMBL document CHEMBL1135884 (J Med Chem, 2002).

Columns and labels:
Serine protease 1 = target: T1, Serine protease 1 (Bos taurus, UniProt P00760); assay: Inhibitory concentration against bovine trypsin
T1 sequence (P00760 whole entry): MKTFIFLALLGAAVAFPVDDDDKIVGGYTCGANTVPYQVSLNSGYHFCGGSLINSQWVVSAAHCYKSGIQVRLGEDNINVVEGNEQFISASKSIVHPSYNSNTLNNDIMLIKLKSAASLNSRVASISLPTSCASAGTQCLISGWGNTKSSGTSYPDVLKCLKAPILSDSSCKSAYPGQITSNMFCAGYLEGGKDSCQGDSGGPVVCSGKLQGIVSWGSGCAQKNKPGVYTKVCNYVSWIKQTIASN

Coagulation factor X [1] = target: T2, Coagulation factor X (Homo sapiens, UniProt P00742); assay: Inhibitory concentration against human Coagulation factor Xa (fXa)
Coagulation factor X [2] = target: T2, Coagulation factor X; assay: Inhibitory concentration against human Coagulation factor Xa(fXa)
Procedure, shortened: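 4-Nitroaniline release was read by absorbance at 405 nm. Inhibitors were prepared as 40 mM DMSO stocks and tested at 500, 50 and 5 µM. Km and Ki were obtained by nonlinear regression, with known factor Xa inhibitors as reference.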

Prothrombin = Prothrombin (Homo sapiens, UniProt P00734); assay: Inhibitory concentration against thrombin.

T2 sequence (P00742 41-179 limits assumed): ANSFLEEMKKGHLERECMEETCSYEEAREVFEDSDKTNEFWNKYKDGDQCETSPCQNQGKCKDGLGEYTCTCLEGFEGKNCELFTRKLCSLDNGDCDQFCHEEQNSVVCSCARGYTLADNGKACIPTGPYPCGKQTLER
T2 sequence (P00742 235-488 limits assumed): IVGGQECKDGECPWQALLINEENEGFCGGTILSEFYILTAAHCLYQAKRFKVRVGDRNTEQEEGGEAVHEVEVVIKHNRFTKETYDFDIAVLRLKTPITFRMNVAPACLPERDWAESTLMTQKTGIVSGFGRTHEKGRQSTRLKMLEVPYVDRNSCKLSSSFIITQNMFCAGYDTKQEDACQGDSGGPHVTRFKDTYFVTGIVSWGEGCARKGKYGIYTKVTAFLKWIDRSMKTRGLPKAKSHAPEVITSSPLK

Ki (Serine protease 1) [µM] | Ki (Coagulation factor X [1]) [µM] | Ki (Coagulation factor X [2]) [µM] | Ki (Prothrombin) [µM] | Compound
0.98 |  |  |  | N=C(N)c1cccc(C(=O)N[C@@H](C(=O)N2CCC(C(=O)c3ccccc3)CC2)c2ccccc2)c1
7.4 |  |  |  | N=C(N)c1cccc(C(=O)N[C@@H](C(=O)NCC2CCC(CN)CC2)c2ccccc2)c1 (some centres not stated)
14 |  |  |  | N=C(N)c1cccc(C(=O)NCC(=O)NCC2CCC(CN)CC2)c1 (configuration not stated)
 | 0.2 |  |  | N=C(N)c1ccccc1 [BENZAMIDINE]
12.5 | 2 |  |  | CCOC(=O)[C@@H](Cc1ccc2ccccc2c1)NC(=O)c1cccc(C(=N)N)c1
1.6 | 0.026 |  |  | N=C(N)c1cccc(C(=O)N[C@@H](C(=O)OCCC2CCN(C(=N)N)CC2)c2ccccc2)c1
0.159 |  |  |  | CC(=N)N1CCC(Oc2ccc(N(Cc3ccc4ccc(C(=N)N)cc4c3)S(=O)(=O)CC(=O)O)cc2)CC1 [YM-60828]
1.7 |  | 0.016 | 1.6 | N=C(N)c1cccc(C(=O)N[C@@H](C(=O)N2CCN(c3ccc(Cl)cc3)CC2)c2ccccc2)c1
